Results as given in ChEMBL document CHEMBL3862011, “Neuroprotective effects of benzyloxy substituted small molecule monoamine oxidase B inhibitors in Parkinson's disease” (Bioorg Med Chem, 2016).
Calls of active or inactive are those of the source. The rule behind the calls is not given here.

Key:
[1] = Cytotoxicity against rat PC12 cells assessed as cell survival at 100 uM after 24 hrs by MTT assay relative to control; assay type: toxicity, PC-12; details: read-out: Survival
[2] = Cytotoxicity against rat PC12 cells assessed as cell survival at 20 uM after 72 hrs by MTT assay relative to control; assay type: toxicity, PC-12; details: read-out: Survival
[3] = Neuroprotective activity against rotenone-induced toxicity in rat PC12 cells assessed as cell survival at 20 uM preincubated for 24 hrs followed by rotenone addition measured after 24 hrs by MTT assay relative to control; assay type: functional; details: PC-12, read-out: Survival
In short: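 PC12 cells seeded 5×10^3/well, after 24 h given compound at 20 μM for 24 h at 37 °C, then exposed to 6-OHDA (40 μM) or rotenone (1 μM) for 24 h. […] Mean ± SEM of three independent experiments.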

PC-12 [4] = assay: Neuroprotective activity against rotenone-induced toxicity in rat PC12 cells assessed as increase in cell survival preincubated for 24 hrs followed by rotenone addition measured after 24 hrs by MTT assay; assay type: functional, cell-based
In short: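 PC12 cells in RPMI-1640 with 10% FBS were seeded at 5×10^3 cells/well. After 24 h, compounds at 20 μM were added for 24 h at 37 °C, followed by 6-OHDA (40 μM) or rotenone (1 μM) for 24 h. Viability by MTT (570 nm, reference 630 nm), expressed as percent of untreated control. […] Mean ± SEM.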

PC-12 [5] = assay: Neuroprotective activity against 6-OHDA-induced apoptosis in rat PC12 cells assessed as necrotic cells at 5 uM after 24 hrs by 7-AAD/annexin V APC staining-based flow cytometric method (reference value: 0.6%); assay type: functional
PC-12 [6] = assay: Neuroprotective activity against 6-OHDA-induced apoptosis in rat PC12 cells assessed as viable cells at 5 uM after 24 hrs by 7-AAD/annexin V APC staining-based flow cytometric method (reference value: […]); assay type: functional; details: PC-12, 24 h, read-out: Activity
PC-12 [7] = assay: Neuroprotective activity against 6-OHDA-induced apoptosis in rat PC12 cells assessed as necrotic cells at 10 uM after 24 hrs by 7-AAD/annexin V APC staining-based flow cytometric method (reference value: 0.6%); assay type: functional
PC-12 [8] = assay: Neuroprotective activity against 6-OHDA-induced apoptosis in rat PC12 cells assessed as viable cells at 10 uM after 24 hrs by 7-AAD/annexin V APC staining-based flow cytometric method (reference value: […]); assay type: functional; details: PC-12, 24 h, read-out: Activity
PC-12 [9] = assay: Neuroprotective activity against 6-OHDA-induced apoptosis in rat PC12 cells assessed as early apoptotic cells at 40 uM after 24 hrs by 7-AAD/annexin V APC staining-based flow cytometric method (reference value: 42.1%); assay type: functional
PC-12 [10] = assay: Neuroprotective activity against 6-OHDA-induced apoptosis in rat PC12 cells assessed as late apoptotic cells at 40 uM after 24 hrs by 7-AAD/annexin V APC staining-based flow cytometric method (reference value: 4.4%); assay type: functional
PC-12 [11] = assay: Neuroprotective activity against 6-OHDA-induced apoptosis in rat PC12 cells assessed as viable cells at 40 uM after 24 hrs by 7-AAD/annexin V APC staining-based flow cytometric method (reference value: […]); assay type: functional; details: PC-12, 24 h, read-out: Activity
PC-12 [12] = assay: Neuroprotective activity against rotenone-induced apoptosis in rat PC12 cells assessed as early apoptotic cells at 5 uM after 24 hrs by 7-AAD/annexin V APC staining-based flow cytometric method (reference value: 2.2%); assay type: functional
PC-12 [13] = assay: Neuroprotective activity against rotenone-induced apoptosis in rat PC12 cells assessed as late apoptotic cells at 5 uM after 24 hrs by 7-AAD/annexin V APC staining-based flow cytometric method (reference value: 9.9%); assay type: functional
PC-12 [14] = assay: Neuroprotective activity against rotenone-induced apoptosis in rat PC12 cells assessed as necrotic cells at 5 uM after 24 hrs by 7-AAD/annexin V APC staining-based flow cytometric method (reference value: 48.6%); assay type: functional
PC-12 [15] = assay: Neuroprotective activity against rotenone-induced apoptosis in rat PC12 cells assessed as viable cells at 5 uM after 24 hrs by 7-AAD/annexin V APC staining-based flow cytometric method (reference value: 39.3%); assay type: functional; details: PC-12, 24 h, read-out: Activity
PC-12 [16] = assay: Neuroprotective activity against rotenone-induced apoptosis in rat PC12 cells assessed as early apoptotic cells at 10 uM after 24 hrs by 7-AAD/annexin V APC staining-based flow cytometric method (reference value: 2.2%); assay type: functional
PC-12 [17] = assay: Neuroprotective activity against rotenone-induced apoptosis in rat PC12 cells assessed as necrotic cells at 10 uM after 24 hrs by 7-AAD/annexin V APC staining-based flow cytometric method (reference value: 48.6%); assay type: functional
PC-12 [18] = assay: Neuroprotective activity against rotenone-induced apoptosis in rat PC12 cells assessed as early apoptotic cells at 20 uM after 24 hrs by 7-AAD/annexin V APC staining-based flow cytometric method (reference value: 2.2%); assay type: functional
PC-12 [19] = assay: Neuroprotective activity against rotenone-induced apoptosis in rat PC12 cells assessed as late apoptotic cells at 20 uM after 24 hrs by 7-AAD/annexin V APC staining-based flow cytometric method (reference value: 9.9%); assay type: functional
PC-12 [20] = assay: Neuroprotective activity against rotenone-induced apoptosis in rat PC12 cells assessed as necrotic cells at 20 uM after 24 hrs by 7-AAD/annexin V APC staining-based flow cytometric method (reference value: 48.6%); assay type: functional
PC-12 [21] = assay: Neuroprotective activity against rotenone-induced apoptosis in rat PC12 cells assessed as late apoptotic cells at 40 uM after 24 hrs by 7-AAD/annexin V APC staining-based flow cytometric method (reference value: 9.9%); assay type: functional
PC-12 [22] = assay: Neuroprotective activity against rotenone-induced apoptosis in rat PC12 cells assessed as viable cells at 40 uM after 24 hrs by 7-AAD/annexin V APC staining-based flow cytometric method (reference value: 39.3%); assay type: functional; details: PC-12, 24 h, read-out: Activity
PC-12 [23] = assay: Neuroprotective activity against rotenone-induced apoptosis in rat PC12 cells at 20 uM preincubated for 24 hrs followed by rotenone addition measured after 24 hrs by 7-AAD/annexin V APC staining-based flow cytometric method; assay type: functional, cell-based
PC-12 [24] = assay: Neuroprotective activity against 6-OHDA-induced apoptosis in rat PC12 cells assessed as decrease in nuclear condensation at 20 uM after 24 hrs by Hoechst 33258 staining-based fluorescent inverted microscopic method; assay type: functional, cell-based
In short: (§1)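 PC12 cells exposed to 6-OHDA or rotenone with test treatment were stained with Hoechst 33258 for 30 min, mounted on glass slides under cover slips, and examined by fluorescent inverted microscopy.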

PC-12 [25] = assay: Neuroprotective activity against 6-OHDA-induced apoptosis in rat PC12 cells assessed as decrease in nuclear fragmentation at 20 uM after 24 hrs by Hoechst 33258 staining-based fluorescent inverted microscopic method; assay type: functional, cell-based; in short: as §1
PC-12 [26] = assay: Neuroprotective activity against 6-OHDA-induced reactive oxygen species accumulation in rat PC12 cells after 24 hrs by DCFH-DA probe-based flow cytometric method; assay type: functional, cell-based
In short: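 PC12 cells were seeded at 2×10^5 cells/well in six-well plates and cultured with or without various concentrations of test samples for 24 h. After washing, they were loaded with DCFH-DA for 30 min at 37 °C in the dark, washed and harvested. DCF fluorescence read by flow cytometry (ex 488/em 525 nm), reported as mean fluorescence intensity.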

SMILES: O=C1CCOc2cc(OCc3ccc(F)cc3)ccc21
- viability at 24 h, 100 µM [1]: 93.1%
- viability at 72 h, 20 µM [2]: 94.5%
- viability at 20 µM [3]: 126%
- Activity (PC-12 [4]): Dose-dependent effect
- Activity (PC-12 [5]): 3.8%
- viability at 5 µM (PC-12 [6]): 69.3%
- Activity (PC-12 [7]): 4%
- viability at 10 µM (PC-12 [8]): 70.7%
- Activity (PC-12 [9]): 7%
- Activity (PC-12 [10]): 0.2%
- viability at 40 µM (PC-12 [11]): 90.8%
- Activity (PC-12 [12]): 3.3%
- Activity (PC-12 [13]): 9.3%
- Activity (PC-12 [14]): 33.2%
- viability at 5 µM (PC-12 [15]): 54.2%
- Activity (PC-12 [16]): 5%
- Activity (PC-12 [17]): 30.8%
- Activity (PC-12 [18]): 2.5%
- Activity (PC-12 [19]): 9.5%
- Activity (PC-12 [20]): 30.2%
- Activity (PC-12 [21]): 9.2%
- viability at 40 µM (PC-12 [22]): 62.1%
- Activity (PC-12 [23]): Dose-dependent effect
- Activity (PC-12 [24]): Active
- Activity (PC-12 [25]): Active
- Activity (PC-12 [26]): Dose-dependent effect
